Most compounds without a hit are left out; they make up all but 1.5% or so of the library.
NR2E3 ag-1: agonists of human NR2E3 nuclear receptor; CHO-S Gal4-NCOR/VP16-NR2E3 two-hybrid, luciferase; inhibition of corepressor binding, % at 3.98 µM; hit rate 0.35% among 360,000; Q9Y5X4;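 active = inhibition above the mean of all tested compounds plus 3 SD, cut at about 70% in these data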;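 note: higher means lower luciferase signal from less NR2E3 corepressor binding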
PG9 Ab binder: small molecules binding HIV-1 gp120 antibody PG9; TR-FRET gp120-PG9 antibody binding; AID 624416; inhibition, % at 6.7 µM; hit rate 0.43% among 360,000; in the data active = inhibition above about 8.5%
NR2E3 ag-2: NR2E3 (human) agonism | GST-NR2E3/biotin-RetCOR TR-FRET, 1536-well | inhibition of corepressor binding, % at 4.78 µM | hit rate 0.12% among 320,000 | AID 2300;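 active = percent inhibition above the cutoff of mean plus 3 SD of all tested compounds, set per screening campaign, cut at about 20% in these data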
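system = GST-tagged NR2E3 plus biotinylated RetCOR corepressor | input = 1.35 nM GST-NR2E3 | also added = 7 nM biotin-RetCOR | schedule = 5 h incubation at 4 °C | measured by = TR-FRET with europium anti-GST and streptavidin-D2, 340 nm excitation | read-out = percent loss of FRET ratio relative to control wells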
NR1D1 modulator: modulators of human Rev-erb alpha DNA binding; P20393; Rev-erbα–FITC-DNA binding, fluorescence polarization, 90 min; activity, % at 10 µM; hit rate 0.79% among 370,000;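 active = activity above about 14%, limit read from the data; passing the limit was not always enough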
Target sequence (P20393 whole entry, looked up): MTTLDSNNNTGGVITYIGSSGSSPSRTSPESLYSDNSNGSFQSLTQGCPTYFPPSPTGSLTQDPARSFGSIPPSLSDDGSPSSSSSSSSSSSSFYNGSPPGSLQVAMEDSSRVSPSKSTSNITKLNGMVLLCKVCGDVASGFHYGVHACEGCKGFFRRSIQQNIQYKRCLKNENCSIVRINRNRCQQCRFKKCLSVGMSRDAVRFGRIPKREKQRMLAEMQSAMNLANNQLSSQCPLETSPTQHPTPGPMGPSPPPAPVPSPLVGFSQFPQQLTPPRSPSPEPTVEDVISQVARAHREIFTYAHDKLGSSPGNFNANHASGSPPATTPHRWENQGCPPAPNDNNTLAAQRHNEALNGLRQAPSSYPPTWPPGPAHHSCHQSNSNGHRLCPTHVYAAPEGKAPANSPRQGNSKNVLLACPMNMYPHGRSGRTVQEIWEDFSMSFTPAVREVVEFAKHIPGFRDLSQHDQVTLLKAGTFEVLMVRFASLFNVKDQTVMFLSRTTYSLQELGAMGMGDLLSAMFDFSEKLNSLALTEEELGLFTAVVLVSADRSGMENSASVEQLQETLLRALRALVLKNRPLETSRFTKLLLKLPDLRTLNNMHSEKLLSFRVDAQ
Rev-erbA confirm: confirmation of modulators of human Rev-erb alpha DNA binding; shares compounds with NR1D1 modulator; hit rate 61% among 3,000; activation, % at 25 µM; AID 1259319; Rev-erb alpha FITC-DNA binding, fluorescence polarization, 90 min;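 active = activation at or above a set limit, or at least 3 SD above the negative control mean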
RORg counter: RORgamma DNA-binding activity, dose-response counter-screen; shares compounds with NR1D1 modulator; purified RORgamma protein-FITC-DNA binding, fluorescence polarization; IC50, µM; hit rate 8% among 910;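 active = Compounds whose fitted half-maximal concentration for disrupting protein-DNA binding is below 10 micromolar; the record names Rev-erb in its text, so the target is in doubt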
Each line names hits and unclear results; the compound was inactive in the other large screens (follow-up assays come after a bar, where shown).

O=c1c2cnn(-c3ccccc3)c2nc(-c2cccs2)n1-c1ccc(Br)cc1	NR1D1 modulator 38 | Rev-erbA confirm inactive
CC1(c2ccc3ccccc3c2)NC(=O)N(CC(=O)N2CCC(C(N)=O)CC2)C1=O (stereo not given)	none
COc1ccccc1CNC(=O)CSc1nc(N)c(C#N)c(-c2cccs2)c1C#N	NR1D1 modulator 35 | Rev-erbA confirm 25
CCC(=O)N=c1sc2cc(F)cc(F)c2n1C	none
Cc1c(Cc2ccc3c(c2)OCO3)sc(NC(=O)c2ccc3ccccc3c2)c1C(N)=O	NR1D1 modulator 22.7 | Rev-erbA confirm inactive
Cc1cc(C)n(-c2cc(N3CCOCC3)nc(-c3ccccc3)n2)n1	NR1D1 modulator 18 | Rev-erbA confirm 24
O=C(COc1ccc(/C=N/NC(=O)c2cc3ccccc3o2)cc1Br)Nc1ccccc1	NR1D1 modulator 19 | Rev-erbA confirm 26
Cc1nn(Cc2ccc(Cl)cc2)c(C)c1NC(=O)CSc1nc2c(c(C(F)(F)F)n1)CCc1ccccc1-2	NR1D1 modulator 32 | Rev-erbA confirm 25
CCC(CC)COC(=O)C1=C(C)NC(=O)NC1c1ccc(OC)cc1 (stereo not given)	NR1D1 modulator 21 | Rev-erbA confirm 20
Cc1nc(SCC(=O)Nc2ccccc2C(F)(F)F)c(C#N)c(C)c1CC(=O)c1ccc(Br)cc1	NR1D1 modulator 43.3 (no result: NR2E3 ag-1) | Rev-erbA confirm inactive
O=C(COC(=O)c1sc2cc(F)ccc2c1Cl)Nc1ncc(Cl)cc1Cl	NR1D1 modulator 64.0 | Rev-erbA confirm 36.7 | RORg counter inactive
Cc1cc(C)n(CCNC(=O)c2cc(COc3ccc4ncccc4c3)on2)n1	none
COc1cc2[nH]c(=O)c(C(=O)NCc3ccc(F)cc3)c(O)c2cc1OC	NR1D1 modulator 25 (no result: NR2E3 ag-2) | Rev-erbA confirm 19
O=C(O)CSc1nc2c(cnn2-c2ccccc2)c(=O)n1-c1ccc(Br)cc1	none
CCOC(=O)[C@@]12CCC3=C1N(CCC3)C(=O)[C@H](CC(=O)NCc1ccc(C)o1)C2	none (no result: NR2E3 ag-1, PG9 Ab binder, NR2E3 ag-2)
COc1ccc(-c2ccc(-c3noc(-c4cccc(OC)c4)n3)c(OC)n2)cc1	NR1D1 modulator 51.7 | Rev-erbA confirm inactive
COc1ccc(/C=C/S(=O)(=O)NCCc2ccccc2)c(CNC(=O)OC(C)(C)C)c1	none (no result: NR2E3 ag-1, PG9 Ab binder, NR2E3 ag-2)
CCC1CCCCN1S(=O)(=O)c1ccc(C(=O)Nc2nnc(C3CC3)o2)cc1 (stereo not given)	none
CC(C)N1CCCCC(NC(=O)c2ccc(-c3ccccc3)cc2)C1=O (stereo not given)	none (no result: NR2E3 ag-1, PG9 Ab binder, NR2E3 ag-2)
Cc1cccc(-n2ncc3c2CCCC3NC(=O)c2cccs2)c1C (stereo not given)	none (no result: NR2E3 ag-2)
C[C@@H]1C[C@@H]2O[C@H]2CCCCC(=O)Cc2cc(O)cc(O)c2C(=O)O1	none (no result: NR2E3 ag-1, PG9 Ab binder, NR2E3 ag-2)
COc1ccc(N2CCN(CCCNC(=O)Cn3c(=O)c4cccn4c4c(C)ccnc43)CC2)cc1	none (no result: NR2E3 ag-1, PG9 Ab binder, NR2E3 ag-2)
Cc1c(Cc2ccccc2)sc(/N=C/c2ccc3ccccc3c2)c1C(N)=O	none (no result: PG9 Ab binder, NR1D1 modulator)
COc1ccc(-c2ccc(-c3noc(-c4ccccc4OC)n3)c(OC)n2)cc1	NR1D1 modulator 37.0 | Rev-erbA confirm inactive
CCOc1ccc(-n2cc(C(=O)Nc3cccc(C)n3)c3cc(OC)c(OC)cc3c2=O)cc1	NR1D1 modulator 34.7 | Rev-erbA confirm inactive
Clc1nc(Oc2ccccc2)nc(-c2cn(-c3ccccc3)c3ccccc23)n1	none
Cc1cc2cc(C)c(NCCNC(=O)c3cccs3)nc2cc1C	NR1D1 modulator 21 | Rev-erbA confirm inactive
Cc1ccc(NC(=S)NNC(=O)CSc2nnc(-c3ccc(C)cc3)n2C2CCCCC2)cc1	none (no result: NR2E3 ag-1, PG9 Ab binder, NR2E3 ag-2)
COC(=O)c1ccc(Cn2ccc3ccc(-c4ccc5ccn(C(=O)c6cccc(OC)c6)c5c4)cc32)cc1	NR1D1 modulator 39.5 (no result: NR2E3 ag-1, PG9 Ab binder, NR2E3 ag-2) | Rev-erbA confirm 52.2 | RORg counter inactive
CCN(CC)c1ccc(NC(=O)CSc2nnc(-c3ccc(Cl)cc3)n2Cc2ccco2)cc1	none (no result: NR2E3 ag-1, PG9 Ab binder, NR2E3 ag-2)
COC(=O)c1ccc(Cn2ccc3ccc(-c4ccc5ccn(C(=O)c6ccccc6)c5c4)cc32)cc1	none (no result: NR2E3 ag-1, PG9 Ab binder, NR2E3 ag-2)
